Here are results for 15 molecules from ChEMBL document CHEMBL1124918, “Synthesis and evaluation of alpha-[[(2-haloethyl)amino]methyl]-2- nitro-1H-imidazole-1-ethanols as prodrugs of alpha-[(1-aziridinyl)methyl]-2- nitro-1H-imidazole-1-ethanol (RSU-1069) and its analogues which are radiosensitizers and bioreductively activated cytotoxins” (J Med Chem, 1990).

A word on the half-life: it is the time in which the quantity being followed falls by half. Lower therefore signals rapid decline.

Data set [1] has as its system Mus musculus. As to the kind of experiment: Maximum tolerated dose was determined for compound administered intraperitoneally in C3H/He mice. It is filed as functional. A digest of the protocol: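 Female C3H/He mice, 8–12 weeks old, bearing KHT sarcoma. Given ip within 10 min, 0.5 mL/25 g (1 mL/25 g if solubility-limited). Escalating single doses to groups of 2–3 mice; MTD is the highest dose without severe or persistent clinical signs or death within 24 h.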

Data set [2] in a line: Half-life at pH of 5.5-6.0 at 4 degree Centigrade. The following applies: pH 5.5-6.0.
A short description of data set [3]: Ratio of concentration which reduced V79 cell survival to 1% under aerobic conditions to that of hypoxic conditions. It is filed as functional. A digest of the protocol: (§1)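 Chinese hamster V79-379A cells, 1.5 × 10⁶ per glass bottle, grown to confluency over 48 h. Exposed for 3 h at 37 °C to a range of agent concentrations in growth medium (pH 7.4), under aerobic or hypoxic conditions. Cells then trypsinized, diluted and plated for colony formation. The ratio is aerobic over hypoxic concentration.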

Data set [4] concerns V79. The data set can be described thus: Concentration which reduced survival to 1% following incubation 3 hours with V79 mammalian cells under hypoxic (Cnitrogen) conditions. It is filed as functional, cell-based. The following applies: Cricetulus griseus. A digest of the protocol:
as §1

Data set [5] relates to V79. The data set can be described thus: Concentration which reduced survival to 1% following incubation 3 hours with V79 mammalian cells under aerobic (Cair) conditions. It is filed as functional, cell-based. As to conditions: Cricetulus griseus. A digest of the protocol:
as §1

Data set [6] can be described thus: Half-life at pH of 5.5-6.0 at 23 degree Centigrade. Format: ADME. As to conditions: pH 5.5. A digest of the protocol:
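Agent (0.2–0.5 mM) incubated in PBS, with or without NaHCO₃ (24–107 mM), pH adjusted right after preparation, at 23 °C. Aliquots taken over time and checked for loss by isocratic HPLC on a CN column, UV at 313 nm. Mobile phase was 10–25% methanol in 10 mM KH₂PO₄, pH 3.0.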

Data set [7] is described as follows: Half-life at pH of 7.0 at 4 degree Centigrade. Format: ADME. The following applies: pH 7. A digest of the protocol:
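Agent (0.2–0.5 mM) incubated in PBS at pH 7.0 and 4 °C, with pH adjusted right after the solution was made. Aliquots taken at set times were analysed by isocratic HPLC on a CN column, with UV detection at 313 nm. Mobile phase was 10–25% methanol in 10 mM KH2PO4, pH 3.0, at 2 mL min⁻¹. Half-life came from loss of parent compound.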

Data set [8] concerns Mus musculus. As to the kind of experiment: Maximum tolerated dose was determined for compound administered intraperitoneally as a suspension in arachis oil in C3H/He mice. It is filed as functional.

In the data set with Mus musculus [1], `C[C@@H]1[C@H](C)N1CC(O)Cn1ccnc1[N+](=O)[O-]` (some centres undefined) registered an MTD of 3 mM/kg.
In the case of `CC(C)(Cl)C(C)(C)NCC(O)Cn1ccnc1[N+](=O)[O-].Cl` (centres undefined), the MTD with Mus musculus [1] worked out at 1.3 mM/kg. For the same molecule, the half-life in data set [2] is < 2 min.
`O=[N+]([O-])c1nccn1CC(O)CN1CC1` (centres undefined): the Ratio in data set [3] was found to be 100. Further, the MTD with Mus musculus [1] is 0.4 mM/kg. The Concentration in the data set with V79 [4] stood at 0.003 mM; with V79 [5] it was 0.3 mM.
In turn, `Br.O=[N+]([O-])c1nccn1CC(O)CNCCBr` (centres undefined) showed a half-life in data set [6] of 30 min. In addition, the Ratio in data set [3] came out at 25.5. In the data set with Mus musculus [1], this molecule displayed an MTD of 1 mM/kg. The values for the Concentration in the data set on V79 [4] and in the data set with V79 [5] were 0.09 mM and 2.3 mM, respectively.
Regarding `I.O=[N+]([O-])c1nccn1CC(O)CNCCI` (centres undefined), in data set [3], the Ratio is listed as 30. Also, the figures for the Concentration in the data set on V79 [4] and in the data set on V79 [5] were 0.08 mM and 2.4 mM, respectively.
On to `Cl.O=[N+]([O-])c1nccn1CC(O)CNCCCl` (centres undefined), for which the half-life in data set [6] is > 300 min; in data set [7], ~280 min. In data set [3], the Ratio came out at 14.3. The MTD with Mus musculus [1] came out at 1.5 mM/kg. For the same molecule, the results for the Concentration in the data set with V79 [4] and in the data set on V79 [5] were 0.35 mM and 5 mM, respectively.
On to `O=[N+]([O-])c1nccn1CC(O)CNCCO` (centres undefined), for which the Ratio in data set [3] was found to be 20. Further, the figures for the Concentration with V79 [4] and in the data set with V79 [5] were 3.5 mM and 70 mM, respectively.
In data set [7], `Br.C[C@@H](Br)[C@@H](C)NCC(O)Cn1ccnc1[N+](=O)[O-]` (some centres undefined) gave a half-life of 30 min. Also, the MTD in the data set with Mus musculus [1] stood at 1 mM/kg.
The molecule `Br.CC(C)(CBr)NCC(O)Cn1ccnc1[N+](=O)[O-]` (centres undefined) had an MTD with Mus musculus [1] of 1 mM/kg. For the same molecule, the half-life in data set [2] is < 5 min.
The corresponding values for `CC(C)(CCl)NCC(O)Cn1ccnc1[N+](=O)[O-].Cl` (centres undefined) are 0.8 mM/kg and 76 min.
In data set [6], `C[C@@H](Cl)[C@@H](C)NCC(O)Cn1ccnc1[N+](=O)[O-].Cl` (some centres undefined) gave a half-life of 120 min. Further, the MTD with Mus musculus [1] stood at 3 mM/kg.
In turn, `CCNCC(O)Cn1ccnc1[N+](=O)[O-]` (centres undefined) yielded an MTD with Mus musculus [1] of 3.9 mM/kg.
As for `Cl.F.O=[N+]([O-])c1nccn1CC(O)CNCCF` (centres undefined), the Ratio in data set [3] came to 14. Moreover, the Concentration with V79 [4] came to 2.5 mM; in the data set on V79 [5], 35 mM.
In the case of `CC1(C)N(CC(O)Cn2ccnc2[N+](=O)[O-])C1(C)C` (centres undefined), in the data set on Mus musculus [8], the MTD came to 1.5 mM/kg.
Molecule `Br.CC(C)(Br)C(C)(C)NCC(O)Cn1ccnc1[N+](=O)[O-]` (centres undefined) had an MTD in the data set on Mus musculus [1] of 0.7 mM/kg. In addition, the half-life in data set [2] is < 2 min.
